# ChEMBL document CHEMBL1140876, “Synthesis and antibacterial property of quinolines with potent DNA gyrase activity” (2009)
# Calls of active or inactive are those of the source. No cut-off for these calls is given here.
# Assays:
# [1] = Inhibition of DNA gyrase assessed as conversion of relaxed pBR322 to supercoiled form
# Outline: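 Supercoiling in 15 µL reactions: gyrase assay buffer, 150 ng relaxed pBR322, 2–3 µL purified DNA gyrase, 3 h at 37 °C (E. coli); stopped with 50% glycerol/0.25% bromophenol blue; 1% agarose in 1× TBE pH 8.3, 90 V 3 h; ethidium bromide stain; supercoiled band brightness by densitometry. Ciprofloxacin comparator.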
# [2] = Inhibition of DNA gyrase assessed as pBR322 DNA relaxation at 1 uM
# Outline: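 Relaxation without ATP: gyrase (60 nM) with supercoiled pBR322 DNA (6 nM) and drug at […] for 1 h at 37 °C; relaxation judged by gel. Ciprofloxacin, novobiocin and nalidixic acid comparators.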
# [3] = tested on: Staphylococcus aureus; assay: Antimicrobial activity against Staphylococcus aureus by broth microdilution assay; type: functional
# Outline: (§1)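 Broth microdilution per NCCLS 1997 in 96-well plate; final inoculum 10^5 cfu/mL; incubated 35.7 °C in air 18–20 h; MIC read as lowest concentration with no visible growth.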
# [4] = tested on: Escherichia coli; assay: Antimicrobial activity against Escherichia coli by broth microdilution assay; type: functional; outline: as §1
# [5] = tested on: Pseudomonas aeruginosa; assay: Antimicrobial activity against Pseudomonas aeruginosa by broth microdilution assay; type: functional; outline: as §1
# [6] = tested on: Klebsiella pneumoniae; assay: Antimicrobial activity against Klebsiella pneumoniae by broth microdilution assay; type: functional; outline: as §1
# [7] = tested on: Salmonella typhi; assay: Antimicrobial activity against Salmonella typhi by broth microdilution assay; type: functional, Salmonella enterica subsp. enterica serovar Typhi; settings: Salmonella enterica
# Outline: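 Broth microdilution in 96-well plates following the NCCLS 1997 protocol. Final inoculum was 10^5 cfu/mL, with a control organism run alongside. Plates were incubated at 35.7 °C in air for 18–20 h. MIC is the lowest concentration with no visible growth.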
# [8] = tested on: Bacillus subtilis; assay: Antimicrobial activity against Bacillus subtilis by broth microdilution assay; type: functional; outline: as §1
# [9] = tested on: Staphylococcus aureus; assay: Antimicrobial activity against Staphylococcus aureus at 5 ug after 24 hrs by disk diffusion method; type: functional; settings: read-out: IZ
# Outline: (§2)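 Inoculum made in 0.85% saline against McFarland standard, swabbed evenly onto nutrient agar; sterile filter-paper discs set equidistant and loaded with equal volumes of drug at varying amounts; zone of inhibition measured after 24 h at 37 °C; ciprofloxacin reference.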
# [10] = tested on: Escherichia coli; assay: Antimicrobial activity against Escherichia coli at 5 ug after 24 hrs by disk diffusion method; type: functional; settings: read-out: IZ; outline: as §2
# [11] = tested on: Pseudomonas aeruginosa; assay: Antimicrobial activity against Pseudomonas aeruginosa at 5 ug after 24 hrs by disk diffusion method; type: functional; settings: read-out: IZ; outline: as §2
# [12] = tested on: Klebsiella pneumoniae; assay: Antimicrobial activity against Klebsiella pneumoniae at 5 ug after 24 hrs by disk diffusion method; type: functional; settings: read-out: IZ; outline: as §2
# [13] = tested on: Salmonella typhimurium; assay: Antimicrobial activity against Salmonella Typhimurium at 5 ug after 24 hrs by disk diffusion method; type: functional, Salmonella enterica subsp. enterica serovar Typhimurium; settings: Salmonella enterica, read-out: IZ; outline: as §2
# [14] = tested on: Bacillus subtilis; assay: Antimicrobial activity against Bacillus subtilis at 5 ug after 24 hrs by disk diffusion method; type: functional; settings: read-out: IZ; outline: as §2
# [15] = tested on: Staphylococcus aureus; assay: Antimicrobial activity against Staphylococcus aureus at 10 ug after 24 hrs by disk diffusion method; type: functional; settings: read-out: IZ; outline: as §2
# [16] = tested on: Escherichia coli; assay: Antimicrobial activity against Escherichia coli at 10 ug after 24 hrs by disk diffusion method; type: functional; settings: read-out: IZ; outline: as §2
# [17] = tested on: Pseudomonas aeruginosa; assay: Antimicrobial activity against Pseudomonas aeruginosa at 10 ug after 24 hrs by disk diffusion method; type: functional; settings: read-out: IZ; outline: as §2
# [18] = tested on: Klebsiella pneumoniae; assay: Antimicrobial activity against Klebsiella pneumoniae at 10 ug after 24 hrs by disk diffusion method; type: functional; settings: read-out: IZ; outline: as §2
# [19] = tested on: Salmonella typhimurium; assay: Antimicrobial activity against Salmonella Typhimurium at 10 ug after 24 hrs by disk diffusion method; type: functional, Salmonella enterica subsp. enterica serovar Typhimurium; settings: Salmonella enterica, read-out: IZ; outline: as §2
# [20] = tested on: Bacillus subtilis; assay: Antimicrobial activity against Bacillus subtilis at 10 ug after 24 hrs by disk diffusion method; type: functional; settings: read-out: IZ; outline: as §2
# [21] = tested on: Staphylococcus aureus; assay: Antimicrobial activity against Staphylococcus aureus at 15 ug after 24 hrs by disk diffusion method; type: functional; settings: read-out: IZ; outline: as §2
# [22] = tested on: Escherichia coli; assay: Antimicrobial activity against Escherichia coli at 15 ug after 24 hrs by disk diffusion method; type: functional; settings: read-out: IZ; outline: as §2
# [23] = tested on: Pseudomonas aeruginosa; assay: Antimicrobial activity against Pseudomonas aeruginosa at 15 ug after 24 hrs by disk diffusion method; type: functional; settings: read-out: IZ; outline: as §2
# [24] = tested on: Klebsiella pneumoniae; assay: Antimicrobial activity against Klebsiella pneumoniae at 15 ug after 24 hrs by disk diffusion method; type: functional; settings: read-out: IZ; outline: as §2
# [25] = tested on: Salmonella typhimurium; assay: Antimicrobial activity against Salmonella Typhimurium at 15 ug after 24 hrs by disk diffusion method; type: functional, Salmonella enterica subsp. enterica serovar Typhimurium; settings: Salmonella enterica, read-out: IZ; outline: as §2
# [26] = tested on: Bacillus subtilis; assay: Antimicrobial activity against Bacillus subtilis at 15 ug after 24 hrs by disk diffusion method; type: functional; settings: read-out: IZ; outline: as §2
# [27] = tested on: Staphylococcus aureus; assay: Antimicrobial activity against Staphylococcus aureus at 20 ug after 24 hrs by disk diffusion method; type: functional; settings: read-out: IZ; outline: as §2
# [28] = tested on: Escherichia coli; assay: Antimicrobial activity against Escherichia coli at 20 ug after 24 hrs by disk diffusion method; type: functional; settings: read-out: IZ; outline: as §2
# [29] = tested on: Pseudomonas aeruginosa; assay: Antimicrobial activity against Pseudomonas aeruginosa at 20 ug after 24 hrs by disk diffusion method; type: functional; settings: read-out: IZ; outline: as §2
# [30] = tested on: Klebsiella pneumoniae; assay: Antimicrobial activity against Klebsiella pneumoniae at 20 ug after 24 hrs by disk diffusion method; type: functional; settings: read-out: IZ; outline: as §2
# [31] = tested on: Salmonella typhimurium; assay: Antimicrobial activity against Salmonella Typhimurium at 20 ug after 24 hrs by disk diffusion method; type: functional, Salmonella enterica subsp. enterica serovar Typhimurium; settings: Salmonella enterica, read-out: IZ; outline: as §2
# [32] = tested on: Bacillus subtilis; assay: Antimicrobial activity against Bacillus subtilis at 20 ug after 24 hrs by disk diffusion method; type: functional; settings: read-out: IZ; outline: as §2
# [33] = tested on: Staphylococcus aureus; assay: Antimicrobial activity against Staphylococcus aureus at 25 ug after 24 hrs by disk diffusion method; type: functional; settings: read-out: IZ; outline: as §2
# [34] = tested on: Escherichia coli; assay: Antimicrobial activity against Escherichia coli at 25 ug after 24 hrs by disk diffusion method; type: functional; settings: read-out: IZ; outline: as §2
# [35] = tested on: Pseudomonas aeruginosa; assay: Antimicrobial activity against Pseudomonas aeruginosa at 25 ug after 24 hrs by disk diffusion method; type: functional; settings: read-out: IZ; outline: as §2
# [36] = tested on: Klebsiella pneumoniae; assay: Antimicrobial activity against Klebsiella pneumoniae at 25 ug after 24 hrs by disk diffusion method; type: functional; settings: read-out: IZ; outline: as §2
# [37] = tested on: Salmonella typhimurium; assay: Antimicrobial activity against Salmonella Typhimurium at 25 ug after 24 hrs by disk diffusion method; type: functional, Salmonella enterica subsp. enterica serovar Typhimurium; settings: Salmonella enterica, read-out: IZ; outline: as §2
# [38] = tested on: Bacillus subtilis; assay: Antimicrobial activity against Bacillus subtilis at 25 ug after 24 hrs by disk diffusion method; type: functional; settings: read-out: IZ; outline: as §2
# [39] = Inhibition of DNA gyrase assessed as pBR322 DNA relaxation at 2.5 uM
# Outline: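 Gyrase (60 nM) was incubated with supercoiled pBR322 DNA (6 nM) and increasing compound concentrations (0, 0.1, 0.25, 0.5, 2.5) without ATP for 1 h at 37 °C. Relaxation of the supercoiled DNA was evaluated.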
compound,measurement,setting,value
c1ccc(C2c3cc(Cc4ccc5c(c4)C(c4ccccc4)C4Cn6cccc6C4N5)ccc3NC3c4cccn4CC32)cc1 (configuration not stated),Activity,[1],Active
same,Activity,[2],Active
same,MIC50,[3],128 µg/mL
same,MIC90,[3],128 µg/mL
same,MIC50,[4],2 µg/mL
same,MIC90,[4],8 µg/mL
same,MIC50,[5],1 µg/mL
same,MIC90,[5],8 µg/mL
same,MIC50,[6],0.125 µg/mL
same,MIC90,[6],2 µg/mL
same,MIC50,[7],2.51 µg/mL
same,MIC90,[7],5 µg/mL
same,MIC50,[8],0.25 µg/mL
same,MIC90,[8],5 µg/mL
same,zone of inhibition at 5 µg/disc,[9],9 mm
same,zone of inhibition at 5 µg/disc,[10],11 mm
same,zone of inhibition at 5 µg/disc,[11],20 mm
same,zone of inhibition at 5 µg/disc,[12],12 mm
same,zone of inhibition at 5 µg/disc,[13],10 mm
same,zone of inhibition at 5 µg/disc,[14],7 mm
same,zone of inhibition at 10 µg/disc,[15],13 mm
same,zone of inhibition at 10 µg/disc,[16],14 mm
same,zone of inhibition at 10 µg/disc,[17],24 mm
same,zone of inhibition at 10 µg/disc,[18],16 mm
same,zone of inhibition at 10 µg/disc,[19],16 mm
same,zone of inhibition at 10 µg/disc,[20],9 mm
same,zone of inhibition at 15 µg/disc,[21],15 mm
same,zone of inhibition at 15 µg/disc,[22],16 mm
same,zone of inhibition at 15 µg/disc,[23],26 mm
same,zone of inhibition at 15 µg/disc,[24],19 mm
same,zone of inhibition at 15 µg/disc,[25],18 mm
same,zone of inhibition at 15 µg/disc,[26],10 mm
same,zone of inhibition at 20 µg/disc,[27],17 mm
same,zone of inhibition at 20 µg/disc,[28],21 mm
same,zone of inhibition at 20 µg/disc,[29],28 mm
same,zone of inhibition at 20 µg/disc,[30],24 mm
same,zone of inhibition at 20 µg/disc,[31],22 mm
same,zone of inhibition at 20 µg/disc,[32],12 mm
same,zone of inhibition at 25 µg/disc,[33],21 mm
same,zone of inhibition at 25 µg/disc,[34],22 mm
same,zone of inhibition at 25 µg/disc,[35],30 mm
same,zone of inhibition at 25 µg/disc,[36],26 mm
same,zone of inhibition at 25 µg/disc,[37],24 mm
same,zone of inhibition at 25 µg/disc,[38],13 mm
c1ccc(C2c3ccccc3N[C@H]3c4cccn4C[C@@H]23)cc1 (some centres not stated),Activity,[1],Active
same,Activity,[39],Active
same,MIC50,[3],64 µg/mL
same,MIC90,[3],128 µg/mL
same,MIC50,[4],2 µg/mL
same,MIC90,[4],4 µg/mL
same,MIC50,[5],0.5 µg/mL
same,MIC90,[5],32 µg/mL
same,MIC50,[6],2 µg/mL
same,MIC90,[6],32 µg/mL
same,MIC50,[7],1.64 µg/mL
same,MIC90,[7],2.5 µg/mL
same,MIC50,[8],2.5 µg/mL
same,MIC90,[8],5 µg/mL
same,zone of inhibition at 5 µg/disc,[9],9 mm
same,zone of inhibition at 5 µg/disc,[10],10 mm
same,zone of inhibition at 5 µg/disc,[11],10 mm
same,zone of inhibition at 5 µg/disc,[12],20 mm
same,zone of inhibition at 5 µg/disc,[13],10 mm
same,zone of inhibition at 10 µg/disc,[15],12 mm
same,zone of inhibition at 10 µg/disc,[16],16 mm
same,zone of inhibition at 10 µg/disc,[17],16 mm
same,zone of inhibition at 10 µg/disc,[18],26 mm
same,zone of inhibition at 10 µg/disc,[19],16 mm
same,zone of inhibition at 10 µg/disc,[20],7 mm
same,zone of inhibition at 15 µg/disc,[21],13 mm
same,zone of inhibition at 15 µg/disc,[22],18 mm
same,zone of inhibition at 15 µg/disc,[23],17 mm
same,zone of inhibition at 15 µg/disc,[24],30 mm
same,zone of inhibition at 15 µg/disc,[25],18 mm
same,zone of inhibition at 15 µg/disc,[26],6 mm
same,zone of inhibition at 20 µg/disc,[27],14 mm
same,zone of inhibition at 20 µg/disc,[28],20 mm
same,zone of inhibition at 20 µg/disc,[29],22 mm
same,zone of inhibition at 20 µg/disc,[30],34 mm
same,zone of inhibition at 20 µg/disc,[31],22 mm
same,zone of inhibition at 20 µg/disc,[32],7 mm
same,zone of inhibition at 25 µg/disc,[33],17 mm
same,zone of inhibition at 25 µg/disc,[34],23 mm
same,zone of inhibition at 25 µg/disc,[35],24 mm
same,zone of inhibition at 25 µg/disc,[36],36 mm
same,zone of inhibition at 25 µg/disc,[37],24 mm
same,zone of inhibition at 25 µg/disc,[38],9 mm
